Results taken from ChEMBL document CHEMBL4041497, “Isolation of Phorbol Esters from Euphorbia grandicornis and Evaluation of Protein Kinase C- and Human Platelet-Activating Effects of Euphorbiaceae Diterpenes” (J Nat Prod, 2016).
Calls of active or inactive are those of the source. The calls are words filed in the database; no cut-off is given here.

Assays:
[1] = target: T1, Protein kinase C (PKC) (Homo sapiens) (UniProt O94806+P41743+P17252+P05129+Q05655+P05771+Q05513+Q02156+P24723+Q15139+Q04759); assay: Activation of PKC in human platelet assessed as induction of platelet aggregation at 10 uM measured within 15 mins by tribidimetric method
How it was run: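 Washed human platelets in Tyrode's solution (2 mM Ca2+, 11.1 mM glucose, 3.5 mg/mL BSA) at 3 × 10^8 platelets/mL, prewarmed 3 min at 37 °C, then given compound or DMSO vehicle with fast shaking (20 Hz) at 37 °C. Aggregation read turbidimetrically as maximal rise in light transmission at 450 nm within 15 min. Means ± SEM, n = 3.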

[2] = target: T1, Protein kinase C (PKC) (Homo sapiens); assay: Activation of PKC in human platelet assessed as phosphorylation of VASP at 0.1 uM measured after 10 mins by Western blot analysis
How it was run: (§1)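 Washed human platelets were prewarmed 3 min at 37 °C and exposed to compound for 10 min. They were lysed directly in 2× SDS sample buffer and boiled 5 min, then run on SDS-PAGE. Immunoblots used phospho-specific antibodies (phospho-Ser PKC substrate, p-Akt Ser308, p-ERK, p-p38, p-VASP, p-PKD, p-MARCKS) with HRP anti-rabbit and chemiluminescence. GAPDH served as loading control.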

[3] = target: Protein kinase C beta type (Homo sapiens) (UniProt P05771); assay: Induction of PKC-beta1 translocation from cytosol to plasma membrane in human platelet at 0.1 uM measured after 1 min by Western blot analysis
How it was run: (§2)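 Platelets were treated with compound for 1 min, then lysed with 0.1% digitonin (4 °C, 3 min) and spun at 14 000 rpm for 10 min; the supernatant was the cytosol. The pellet was extracted with 1% Triton X-100 and respun; that supernatant was the membrane fraction. Both fractions were immunoblotted for PKC-α, -β, -δ and -θ.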

[4] = target: T1, Protein kinase C (PKC) (Homo sapiens); assay: Activation of PKC in human platelet assessed as phosphorylation of PKC substrates at 0.1 uM measured after 10 mins by Western blot analysis; how it was run: as §1
[5] = target: T1, Protein kinase C (PKC) (Homo sapiens); assay: Activation of PKC in human platelet assessed as phosphorylation of ERK at 0.1 uM measured after 10 mins by Western blot analysis; how it was run: as §1
[6] = target: T1, Protein kinase C (PKC) (Homo sapiens); assay: Activation of PKC in human platelet assessed as phosphorylation of PKD at 0.1 uM measured after 10 mins by Western blot analysis; how it was run: as §1
[7] = target: Protein kinase C alpha type (Homo sapiens) (UniProt P17252); assay: Induction of PKC-alpha translocation from cytosol to plasma membrane in human platelet at 0.1 uM measured after 1 min by Western blot analysis; how it was run: as §2
[8] = target: T1, Protein kinase C (PKC) (Homo sapiens); assay: Activation of PKC in human platelet assessed as phosphorylation of MARCK at 0.1 uM measured after 10 mins by Western blot analysis; how it was run: as §1
[9] = target: T1, Protein kinase C (PKC) (Homo sapiens); assay: Activation of PKC in human platelet assessed as phosphorylation of AKT at ser-308 at 0.1 uM measured after 10 mins by Western blot analysis; how it was run: as §1
[10] = target: Protein kinase C delta type (Homo sapiens) (UniProt Q05655); assay: Induction of PKC-delta translocation from cytosol to plasma membrane in human platelet at 0.1 uM measured after 1 min by Western blot analysis; how it was run: as §2
[11] = target: T1, Protein kinase C (PKC) (Homo sapiens); assay: Activation of PKC in human platelet assessed as phosphorylation of p38 at 0.1 uM measured after 10 mins by Western blot analysis; how it was run: as §1
[12] = target: T1, Protein kinase C (PKC) (Homo sapiens); assay: Activation of PKC in human platelet assessed as increase in platelet secretion by measuring ATP release at 0.1 uM measured after 5 mins by luciferin-luciferase assay
How it was run: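 Tyrode's-suspended washed human platelets (3 × 10^8/mL; Ca2+ 2 mM, glucose 11.1 mM, BSA 3.5 mg/mL). Prewarmed 3 min at 37 °C, then incubated 5 min at 37 °C with compound or DMSO vehicle. Spun 1 min at 4 °C; released ATP in supernatant read by luciferin–luciferase reaction. Means ± SEM, n = 3.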

[13] = target: Protein kinase C (PKC); assay: Activation of PKC in human platelet assessed as induction of platelet aggregation measured within 15 mins by tribidimetric method
[14] = target: T1, Protein kinase C (PKC) (Homo sapiens); assay: Activation of PKC in human platelet assessed as reduction in phosphorylation of AKT at ser-308 at 0.1 uM in presence of PKCalpha/beta inhibitor Go6976 measured after 10 mins by Western blot analysis
How it was run: (§3)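 Human platelets were pretreated 1 min with Go6976 1 μM or DMSO vehicle, then stimulated with compound. Lysates were made in 2× SDS sample buffer and boiled, then run on SDS-PAGE and nitrocellulose blots. Probes were phospho-specific antibodies (PKC substrates, Akt Ser308, MARCKS, VASP, p38) with chemiluminescent detection. GAPDH was the loading control.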

[15] = target: T1, Protein kinase C (PKC) (Homo sapiens); assay: Activation of PKC in human platelet assessed as increase in platelet secretion by measuring ATP release at 0.1 uM in presence of PKCalpha/beta inhibitor Go6976 measured after 5 mins by luciferin-luciferase assay
How it was run: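 Washed human platelets at 3 × 10^8/mL in Tyrode's with Ca2+ 2 mM, glucose 11.1 mM and BSA 3.5 mg/mL. Pretreated 1 min with Go6976 1 μM or DMSO vehicle, then compound added. After 5 min at 37 °C, centrifuged at 4 °C; supernatant ATP quantified by luciferin–luciferase assay. Means ± SEM, n = 3.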

[16] = target: T1, Protein kinase C (PKC) (Homo sapiens); assay: Activation of PKC in human platelet assessed as reduction in phosphorylation of PKC substrates at 0.1 uM in presence of PKCalpha/beta inhibitor Go6976 measured after 10 mins by Western blot analysis; how it was run: as §3
[17] = target: T1, Protein kinase C (PKC) (Homo sapiens); assay: Activation of PKC in human platelet assessed as increase in platelet secretion by measuring ATP release at 0.1 uM in presence of PKC inhibitor GF109203X measured after 5 mins by luciferin-luciferase assay
How it was run: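 Washed human platelets at 3 × 10^8/mL in Tyrode's with Ca2+ 2 mM, glucose 11.1 mM and BSA 3.5 mg/mL. Prewarmed 3 min at 37 °C, then preincubated 3 min with GF109203X 1 μM before compound. After 5 min at 37 °C, spun at 4 °C; supernatant ATP measured by luciferin–luciferase bioluminescence. Means ± SEM, n = 3.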

[18] = target: T1, Protein kinase C (PKC) (Homo sapiens); assay: Activation of PKC in human platelet assessed as reduction in phosphorylation of p38 at 0.1 in presence of PKCalpha/beta inhibitor Go6976 measured after 10 mins by Western blot analysis; how it was run: as §3
[19] = target: T1, Protein kinase C (PKC) (Homo sapiens); assay: Activation of PKC in human platelet assessed as reduction in phosphorylation of VASP at 0.1 uM in presence of PKCalpha/beta inhibitor Go6976 measured after 10 mins by Western blot analysis; how it was run: as §3
[20] = target: Protein kinase C theta type (Homo sapiens) (UniProt Q04759); assay: Induction of PKC-theta translocation from cytosol to plasma membrane in human platelet at 0.1 uM measured after 1 min by Western blot analysis; how it was run: as §2
[21] = target: T1, Protein kinase C (PKC) (Homo sapiens); assay: Activation of PKC in human platelet assessed as reduction in phosphorylation of MARCK at 0.1 uM in presence of PKCalpha/beta inhibitor Go6976 measured after 10 mins by Western blot analysis; how it was run: as §3

Sequence of Protein kinase C delta type (Homo sapiens) (Q05655 whole entry, looked up): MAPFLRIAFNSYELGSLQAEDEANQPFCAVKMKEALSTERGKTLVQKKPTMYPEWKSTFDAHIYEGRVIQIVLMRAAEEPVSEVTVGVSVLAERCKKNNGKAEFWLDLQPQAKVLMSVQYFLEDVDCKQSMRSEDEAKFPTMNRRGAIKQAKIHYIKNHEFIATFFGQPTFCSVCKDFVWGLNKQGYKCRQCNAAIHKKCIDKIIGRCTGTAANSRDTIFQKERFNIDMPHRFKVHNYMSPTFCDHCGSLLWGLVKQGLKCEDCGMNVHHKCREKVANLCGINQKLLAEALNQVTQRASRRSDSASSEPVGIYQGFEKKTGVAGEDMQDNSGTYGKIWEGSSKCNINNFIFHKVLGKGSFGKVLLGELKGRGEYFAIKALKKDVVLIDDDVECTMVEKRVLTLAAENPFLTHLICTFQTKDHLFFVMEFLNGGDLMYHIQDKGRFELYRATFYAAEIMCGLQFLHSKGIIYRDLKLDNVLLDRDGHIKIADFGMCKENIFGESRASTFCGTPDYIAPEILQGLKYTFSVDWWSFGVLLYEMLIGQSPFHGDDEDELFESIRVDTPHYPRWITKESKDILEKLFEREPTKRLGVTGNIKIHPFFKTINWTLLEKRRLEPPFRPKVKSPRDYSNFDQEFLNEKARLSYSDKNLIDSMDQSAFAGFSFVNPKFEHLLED
Sequence of Protein kinase C beta type (Homo sapiens) (P05771 2-671 limits assumed): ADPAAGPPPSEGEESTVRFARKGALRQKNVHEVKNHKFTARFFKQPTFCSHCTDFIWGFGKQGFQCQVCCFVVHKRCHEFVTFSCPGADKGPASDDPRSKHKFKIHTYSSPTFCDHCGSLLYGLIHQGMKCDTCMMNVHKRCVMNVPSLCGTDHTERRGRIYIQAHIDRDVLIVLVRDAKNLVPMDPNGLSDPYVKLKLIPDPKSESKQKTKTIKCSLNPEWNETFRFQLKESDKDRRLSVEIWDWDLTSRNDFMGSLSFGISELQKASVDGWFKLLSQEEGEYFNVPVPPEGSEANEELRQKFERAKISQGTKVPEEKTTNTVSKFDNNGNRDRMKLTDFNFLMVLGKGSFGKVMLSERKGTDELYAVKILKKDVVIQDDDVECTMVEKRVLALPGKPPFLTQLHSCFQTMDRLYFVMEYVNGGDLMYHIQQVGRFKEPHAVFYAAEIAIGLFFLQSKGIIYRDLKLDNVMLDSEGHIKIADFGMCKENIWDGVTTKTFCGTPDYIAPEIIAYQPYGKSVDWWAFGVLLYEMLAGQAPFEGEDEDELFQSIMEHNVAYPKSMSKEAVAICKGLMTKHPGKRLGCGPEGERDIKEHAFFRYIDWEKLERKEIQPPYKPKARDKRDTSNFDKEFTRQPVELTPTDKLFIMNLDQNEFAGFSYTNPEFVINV
Sequence of Protein kinase C theta type (Homo sapiens) (Q04759 whole entry, looked up): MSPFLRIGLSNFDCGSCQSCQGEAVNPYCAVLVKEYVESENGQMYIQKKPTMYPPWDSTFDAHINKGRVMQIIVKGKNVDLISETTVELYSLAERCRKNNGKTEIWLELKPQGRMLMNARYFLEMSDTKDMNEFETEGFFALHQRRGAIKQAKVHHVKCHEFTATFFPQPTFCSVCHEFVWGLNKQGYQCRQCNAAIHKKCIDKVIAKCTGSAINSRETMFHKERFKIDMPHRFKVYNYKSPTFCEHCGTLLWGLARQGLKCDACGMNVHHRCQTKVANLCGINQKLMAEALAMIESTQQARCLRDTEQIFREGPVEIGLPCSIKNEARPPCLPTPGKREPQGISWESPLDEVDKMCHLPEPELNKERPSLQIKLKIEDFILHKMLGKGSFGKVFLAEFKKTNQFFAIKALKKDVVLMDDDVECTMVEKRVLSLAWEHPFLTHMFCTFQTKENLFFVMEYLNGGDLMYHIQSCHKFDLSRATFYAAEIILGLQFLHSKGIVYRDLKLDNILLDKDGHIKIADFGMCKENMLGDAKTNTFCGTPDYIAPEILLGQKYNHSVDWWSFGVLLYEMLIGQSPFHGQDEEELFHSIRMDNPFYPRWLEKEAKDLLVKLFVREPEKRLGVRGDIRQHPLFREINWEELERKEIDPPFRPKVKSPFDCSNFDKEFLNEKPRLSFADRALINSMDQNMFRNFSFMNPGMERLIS

Compound: C=C1[C@H](OC(C)=O)CC(=O)C(C)(C)/C=C/[C@@H](C)C(=O)[C@@]2(OC(C)=O)C[C@@](C)(OC(C)=O)[C@H](OC(C)=O)[C@@H]2[C@H]1OC(C)=O
- Activity [1]: inactive

Compound: C/C=C(/C)C(=O)O[C@H]1C(C)=C[C@]23C(=O)[C@@H](C=C(CO)[C@@H](O)[C@]12O)[C@H]1[C@@H](C[C@H]3C)C1(C)C [INGENOL MEBUTATE]
- Activity [2]: Active
- Activity [3]: Active
- Activity [4]: Active
- Activity [5]: Active
- Activity [6]: Active
- Activity [7]: Active
- Activity [8]: Active
- Activity [9]: Active
- Activity [10]: Active
- Activity [11]: Active
- Activity [12]: Active
- EC50 [13]: 0.0725 µM

Compound: C=C1[C@H](OC(C)=O)CC(=O)C(C)(C)/C=C/[C@@H](C)C(=O)[C@@]2(OC(C)=O)C[C@@](C)(OC(=O)c3ccccc3)[C@H](OC(C)=O)[C@@H]2[C@H]1OC(C)=O
- Activity [1]: inactive

Compound: C/C=C(/C)C(=O)OC[C@]1(C)[C@H]2[C@@H]3C=C(COC(C)=O)C[C@]4(O)C(=O)C(C)=C[C@H]4[C@@]3(O)[C@H](C)C[C@]21OC(=O)C(C)C
- EC50 [13]: 6.08 µM

Compound: CC(=O)O[C@@H]1[C@H]2[C@@H](OC(=O)c3ccccc3)[C@@H](C)C[C@]2(OC(C)=O)[C@@H](OC(C)=O)[C@]2(C)OC[C@]13C(=O)C=C[C@H](C(C)(C)OC(C)=O)[C@@H]23
- Activity [1]: inactive

Compound: CCCCCCCCCCCCCC(=O)O[C@@H]1[C@@H](C)[C@@]2(O)[C@@H](C=C(CO)C[C@]3(O)C(=O)C(C)=C[C@@H]23)[C@@H]2C(C)(C)[C@]12OC(C)=O
- Activity [14]: inactive
- Activity [15]: inactive
- Activity [16]: inactive
- Activity [2]: Active
- Activity [3]: Active
- Activity [4]: Active
- Activity [17]: inactive
- Activity [5]: Active
- Activity [18]: inactive
- Activity [19]: inactive
- Activity [6]: Active
- Activity [20]: Active
- Activity [7]: Active
- Activity [8]: Active
- Activity [9]: Active
- Activity [10]: Active
- Activity [11]: Active
- Activity [12]: Active
- Activity [21]: inactive

Compound: C/C=C(/C)C(=O)O[C@H]1C(C)=C[C@]23C(=O)[C@@H](C=C(C)[C@@H](O)[C@]12O)[C@H]1[C@@H](C[C@H]3C)C1(C)C
- EC50 [13]: 5.04 µM
